Assay results reported in the M2OR odorant receptor database.

Legend:
Conditions in all cases: stereoisomer not certain
[1] = target: UniProt Q7TRN9
In short: (§1)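 Whether a receptor–molecule pair is responsive (active) rests on the original authors' judgment that its measured signal was statistically different from baseline. Pairs without that judgment are non-responsive (inactive). Sources used varied assay methods, commonly transient luciferase assays in mammalian cell lines.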

[2] = target: UniProt Q7TRR8
In short: as §1

[3] = target: UniProt Q8VF06
In short: as §1
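Note: active if original authors judged signal statistically different from baseline.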

UniProt Q7TRR8, sequence (Q7TRR8 as listed by the source): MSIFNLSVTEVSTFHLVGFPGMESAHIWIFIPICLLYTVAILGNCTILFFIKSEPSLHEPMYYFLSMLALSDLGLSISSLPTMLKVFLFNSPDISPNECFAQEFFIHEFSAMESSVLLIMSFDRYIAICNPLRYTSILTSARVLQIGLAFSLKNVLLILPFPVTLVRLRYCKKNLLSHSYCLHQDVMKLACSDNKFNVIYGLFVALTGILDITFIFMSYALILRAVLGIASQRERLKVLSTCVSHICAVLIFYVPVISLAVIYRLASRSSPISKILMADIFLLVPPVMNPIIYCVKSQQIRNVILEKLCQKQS
UniProt Q8VF06, sequence (Q8VF06 as listed by the source): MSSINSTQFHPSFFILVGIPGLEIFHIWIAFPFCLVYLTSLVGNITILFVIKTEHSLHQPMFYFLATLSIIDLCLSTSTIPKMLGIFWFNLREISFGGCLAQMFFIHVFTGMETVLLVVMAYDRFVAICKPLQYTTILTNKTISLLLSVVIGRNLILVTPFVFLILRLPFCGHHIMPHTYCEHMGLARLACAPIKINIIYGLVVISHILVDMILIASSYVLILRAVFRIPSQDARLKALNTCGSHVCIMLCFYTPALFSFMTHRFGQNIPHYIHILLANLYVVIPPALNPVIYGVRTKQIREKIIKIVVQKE
UniProt Q7TRN9, sequence (Q7TRN9 as listed by the source): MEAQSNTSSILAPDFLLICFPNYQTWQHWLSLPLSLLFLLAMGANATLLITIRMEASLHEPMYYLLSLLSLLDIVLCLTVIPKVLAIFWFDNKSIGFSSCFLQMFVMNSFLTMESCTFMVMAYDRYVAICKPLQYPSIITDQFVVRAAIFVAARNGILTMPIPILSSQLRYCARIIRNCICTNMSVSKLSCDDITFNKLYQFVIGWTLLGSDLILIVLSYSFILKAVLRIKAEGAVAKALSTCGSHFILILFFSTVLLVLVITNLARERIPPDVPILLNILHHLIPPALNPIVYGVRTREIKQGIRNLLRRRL

O=C(O)CCCCCCCBr
odorant receptor agonist call [1]: active | odorant receptor agonist call [2]: inactive | odorant receptor agonist call [3]: inactive
